Our source for the MIC values is ChEMBL document CHEMBL4257460, “Synthesis and antifungal activity of novel oxazolidin-2-one-linked 1,2,3-triazole derivatives” (2017).

Format in all cases: functional
One test concerns Nakaseomyces glabratus. Description: Antifungal activity against Candida glabrata ATCC 34138 by M27-A3 guideline based method. The procedure, abridged: (§1)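 Broth microdilution per CLSI (M38-A for filamentous fungi, M27-A3 for yeasts), in MOPS-buffered RPMI-1640 medium. Itraconazole served as the reference antifungal. The MIC was read as the endpoint and expressed in µg/mL.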
The subject of another test is Cyberlindnera jadinii. The test can be described thus: Antifungal activity against Candida utilis ATCC 9226 by M27-A3 guideline based method. Particulars: Williopsis jadinii. The procedure, abridged: as §1
A further test deals with Candida albicans. The test can be described thus: Antifungal activity against Candida albicans ATCC 10231 by M27-A3 guideline based method. The procedure, abridged: as §1
Another test has as its system Mucor hiemalis. The test can be described thus: Antifungal activity against Mucor hiemalis ATCC 8690 by M38-A guideline based method. The gist of the method: as §1
The test system of a further test is Pichia kudriavzevii. Description: Antifungal activity against Candida krusei ATCC 14243 by M27-A3 guideline based method. The gist of the method:
as §1

Test [1] relates to Cutaneotrichosporon cutaneum. The test can be described thus: Antifungal activity against Trichosporon cutaneum ATCC 28592 by M38-A guideline based method. The gist of the method:
as §1

The subject of another test is Rhizopus arrhizus. The test can be described thus: Antifungal activity against Rhizopus oryzae ATCC 10329by M38-A guideline based method. The gist of the method: as §1
In the next test the test system is Candida tropicalis. The test can be described thus: Antifungal activity against Candida tropicalis ATCC 13803 by M27-A3 guideline based method. The gist of the method:
as §1

A further test concerns Aspergillus fumigatus. The test can be described thus: Antifungal activity against Aspergillus fumigatus ATCC 16907 by M38-A guideline based method. The procedure, abridged: as §1
In the next test the test system is Candida parapsilosis. Description: Antifungal activity against Candida parapsilosis ATCC 22019 by M27-A3 guideline based method. The note with it: Lodderomyces parapsilosis. The procedure, abridged:
as §1

Converted amounts (≈) assume the structure as drawn.

On to `Cc1ccc(-c2c(S(=O)(=O)c3ccc(C)cc3)nnn2CCn2c(-c3ccccc3)c(-c3ccccc3)oc2=O)cc1`, for which the MIC is 2 mg/L (≈ 3.47 µM) in the test on Nakaseomyces glabratus; 4 mg/L (≈ 6.94 µM) with Cyberlindnera jadinii; 1 mg/L (≈ 1.73 µM) in the test on Candida albicans; 16 mg/L (≈ 27.7 µM) in the test with Mucor hiemalis; 8 mg/L (≈ 13.9 µM) in the test on Pichia kudriavzevii; 8 mg/L (≈ 13.9 µM) in test [1]. The MIC was determined as 16 mg/L (≈ 27.7 µM) in the test on Rhizopus arrhizus, 8 mg/L (≈ 13.9 µM) against Candida tropicalis, 8 mg/L (≈ 13.9 µM) in the test on Aspergillus fumigatus and 0.25 mg/L (≈ 0.434 µM) in the test on Candida parapsilosis.

Regarding `Cc1ccc(S(=O)(=O)c2nnn(CCn3c(-c4ccccc4)c(-c4ccccc4)oc3=O)c2-c2ccc(Cl)cc2)cc1`, the MIC turned out to be 4 mg/L (≈ 6.7 µM) with Nakaseomyces glabratus; 8 mg/L (≈ 13.4 µM) in the test on Cyberlindnera jadinii; 8 mg/L (≈ 13.4 µM) against Candida albicans; 16 mg/L (≈ 26.8 µM) in the test with Mucor hiemalis; 8 mg/L (≈ 13.4 µM) against Pichia kudriavzevii; 8 mg/L (≈ 13.4 µM) in [1]. The MIC was determined as 16 mg/L (≈ 26.8 µM) with Rhizopus arrhizus, 8 mg/L (≈ 13.4 µM) against Candida tropicalis, 4 mg/L (≈ 6.7 µM) in the test with Aspergillus fumigatus and 8 mg/L (≈ 13.4 µM) against Candida parapsilosis.

In the case of `Cc1ccc(S(=O)(=O)c2nnn(CCn3c(-c4ccccc4)c(-c4ccccc4)oc3=O)c2-c2cccs2)cc1`, the MIC came out at 1 mg/L (≈ 1.76 µM) in the test with Nakaseomyces glabratus; 8 mg/L (≈ 14.1 µM) in the test with Cyberlindnera jadinii; 8 mg/L (≈ 14.1 µM) against Candida albicans; 16 mg/L (≈ 28.1 µM) with Mucor hiemalis; 8 mg/L (≈ 14.1 µM) with Pichia kudriavzevii; 8 mg/L (≈ 14.1 µM) in [1]. Besides, the MIC was 16 mg/L (≈ 28.1 µM) in the test on Rhizopus arrhizus, 8 mg/L (≈ 14.1 µM) with Candida tropicalis, 8 mg/L (≈ 14.1 µM) in the test with Aspergillus fumigatus and 8 mg/L (≈ 14.1 µM) in the test with Candida parapsilosis.

Take `N#Cc1nnn(CCn2c(-c3ccccc3)c(-c3ccccc3)oc2=O)c1-c1ccccc1`: the MIC against Nakaseomyces glabratus was 0.12 mg/L (≈ 0.277 µM); in the test with Cyberlindnera jadinii, 8 mg/L (≈ 18.5 µM); in the test on Candida albicans, 8 mg/L (≈ 18.5 µM); in the test with Mucor hiemalis, 2 mg/L (≈ 4.61 µM); with Pichia kudriavzevii it was 0.5 mg/L (≈ 1.15 µM); in test [1], 8 mg/L (≈ 18.5 µM). Besides, the MIC against Rhizopus arrhizus worked out at 16 mg/L (≈ 36.9 µM); in the test with Candida tropicalis, 8 mg/L (≈ 18.5 µM); in the test with Aspergillus fumigatus, 16 mg/L (≈ 36.9 µM); in the test on Candida parapsilosis, 8 mg/L (≈ 18.5 µM).

Turning to `CCC(C)n1ncn(-c2ccc(N3CCN(c4ccc(OCC5COC(Cn6cncn6)(c6ccc(Cl)cc6Cl)O5)cc4)CC3)cc2)c1=O` (stereo not given) [ITRACONAZOLE], the minimum inhibitory concentration (MIC) against Nakaseomyces glabratus was determined as 1 mg/L (≈ 1.42 µM); in the test on Cyberlindnera jadinii, 0.25 mg/L (≈ 0.354 µM); with Candida albicans, 0.03 mg/L (≈ 0.0425 µM); with Mucor hiemalis it was 4 mg/L (≈ 5.67 µM); in the test with Pichia kudriavzevii, 0.25 mg/L (≈ 0.354 µM); in test [1], 8 mg/L (≈ 11.3 µM). The MIC was determined as 1 mg/L (≈ 1.42 µM) in the test on Rhizopus arrhizus, 0.06 mg/L (≈ 0.085 µM) against Candida tropicalis, 1 mg/L (≈ 1.42 µM) with Aspergillus fumigatus and 0.06 mg/L (≈ 0.085 µM) against Candida parapsilosis.

Consider `Cc1ccc(S(=O)(=O)c2nnn(CCn3c(-c4ccccc4)c(-c4ccccc4)oc3=O)c2-c2ccccc2)cc1`, for which the minimal inhibitory concentration (MIC) was determined as 1 mg/L (≈ 1.78 µM) against Nakaseomyces glabratus; 8 mg/L (≈ 14.2 µM) against Cyberlindnera jadinii; 8 mg/L (≈ 14.2 µM) against Candida albicans; 4 mg/L (≈ 7.11 µM) with Mucor hiemalis; 0.5 mg/L (≈ 0.889 µM) in the test with Pichia kudriavzevii; 8 mg/L (≈ 14.2 µM) in test [1]. Besides, the MIC worked out at 16 mg/L (≈ 28.4 µM) in the test with Rhizopus arrhizus, 8 mg/L (≈ 14.2 µM) against Candida tropicalis, 2 mg/L (≈ 3.55 µM) against Aspergillus fumigatus and 8 mg/L (≈ 14.2 µM) against Candida parapsilosis.

Consider `Cc1ccc(S(=O)(=O)c2nnn(CCn3c(-c4ccccc4)c(-c4ccccc4)oc3=O)c2-c2cccc([N+](=O)[O-])c2)cc1`, for which the MIC against Nakaseomyces glabratus stood at 0.12 mg/L (≈ 0.197 µM); against Cyberlindnera jadinii, 8 mg/L (≈ 13.2 µM); with Candida albicans, 8 mg/L (≈ 13.2 µM); against Mucor hiemalis it was 16 mg/L (≈ 26.3 µM); with Pichia kudriavzevii, 8 mg/L (≈ 13.2 µM); in test [1], 2 mg/L (≈ 3.29 µM). Also, the MIC against Rhizopus arrhizus amounted to 16 mg/L (≈ 26.3 µM); with Candida tropicalis, 8 mg/L (≈ 13.2 µM); against Aspergillus fumigatus, 16 mg/L (≈ 26.3 µM); in the test on Candida parapsilosis, 0.5 mg/L (≈ 0.823 µM).

As to `O=C(c1ccccc1)c1nnn(CCn2c(-c3ccccc3)c(-c3ccccc3)oc2=O)c1-c1ccccc1`, the MIC amounted to 2 mg/L (≈ 3.9 µM) against Nakaseomyces glabratus; 8 mg/L (≈ 15.6 µM) against Cyberlindnera jadinii; 8 mg/L (≈ 15.6 µM) with Candida albicans; 16 mg/L (≈ 31.2 µM) in the test with Mucor hiemalis; 8 mg/L (≈ 15.6 µM) with Pichia kudriavzevii; 8 mg/L (≈ 15.6 µM) in test [1]. The MIC was found to be 16 mg/L (≈ 31.2 µM) in the test on Rhizopus arrhizus, 8 mg/L (≈ 15.6 µM) in the test on Candida tropicalis, 16 mg/L (≈ 31.2 µM) in the test on Aspergillus fumigatus and 8 mg/L (≈ 15.6 µM) in the test with Candida parapsilosis.

Turning to `CC(=O)c1nnn(CCn2c(-c3ccccc3)c(-c3ccccc3)oc2=O)c1C`, the MIC amounted to 2 mg/L (≈ 5.15 µM) in the test on Nakaseomyces glabratus; 8 mg/L (≈ 20.6 µM) in the test with Cyberlindnera jadinii; 8 mg/L (≈ 20.6 µM) in the test on Candida albicans; 16 mg/L (≈ 41.2 µM) in the test with Mucor hiemalis; 8 mg/L (≈ 20.6 µM) in the test on Pichia kudriavzevii; 8 mg/L (≈ 20.6 µM) in [1]. For the same molecule, the MIC with Rhizopus arrhizus was found to be 8 mg/L (≈ 20.6 µM); in the test with Candida tropicalis it was 8 mg/L (≈ 20.6 µM); in the test with Aspergillus fumigatus it was 16 mg/L (≈ 41.2 µM); against Candida parapsilosis, 4 mg/L (≈ 10.3 µM).

On to `Cc1ccc(S(=O)(=O)c2nnn(CCn3c(-c4ccccc4)c(-c4ccccc4)oc3=O)c2-c2ccc(Cl)s2)cc1`, for which the MIC in the test with Nakaseomyces glabratus was 2 mg/L (≈ 3.32 µM); in the test with Cyberlindnera jadinii, 8 mg/L (≈ 13.3 µM); in the test on Candida albicans, 8 mg/L (≈ 13.3 µM); with Mucor hiemalis, 16 mg/L (≈ 26.5 µM); in the test with Pichia kudriavzevii, 2 mg/L (≈ 3.32 µM); in [1] it was 8 mg/L (≈ 13.3 µM). Further, the MIC against Rhizopus arrhizus was 16 mg/L (≈ 26.5 µM); in the test on Candida tropicalis, 8 mg/L (≈ 13.3 µM); in the test with Aspergillus fumigatus it was 16 mg/L (≈ 26.5 µM); with Candida parapsilosis it was 4 mg/L (≈ 6.63 µM).

For the molecule `Cc1ccc(S(=O)(=O)c2nnn(CCn3c(-c4ccccc4)c(-c4ccccc4)oc3=O)c2-c2ccc([N+](=O)[O-])cc2)cc1`, the MIC against Nakaseomyces glabratus came to 4 mg/L (≈ 6.58 µM); in the test with Cyberlindnera jadinii, 4 mg/L (≈ 6.58 µM); in the test on Candida albicans, 4 mg/L (≈ 6.58 µM); with Mucor hiemalis, 16 mg/L (≈ 26.3 µM); with Pichia kudriavzevii it was 0.25 mg/L (≈ 0.411 µM); in test [1], 8 mg/L (≈ 13.2 µM). Moreover, the MIC against Rhizopus arrhizus was found to be 16 mg/L (≈ 26.3 µM); against Candida tropicalis it was 8 mg/L (≈ 13.2 µM); in the test with Aspergillus fumigatus, 2 mg/L (≈ 3.29 µM); against Candida parapsilosis it was 8 mg/L (≈ 13.2 µM).
